ChEMBL document CHEMBL3045755, “Specific and differential inhibition of very-long-chain fatty acid elongases from Arabidopsis thaliana by different herbicides” (Proc Natl Acad Sci U S A, 2004)
Active and inactive are the calls of the source. The calls are words filed in the database; no cut-off is given here.

What was measured:
Saccharomyces cerevisiae = test: Growth inhibition of Saccharomyces cerevisiae INVSc1 at 100 uM after 18 to 20 hr; format: organism-based; settings: in vivo
How it was run: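 Yeast strains expressing the active elongases were induced in raffinose/galactose medium with herbicide at 100 μM for the 18–20 h incubation. Growth was followed by optical density and compared with cultures lacking inhibitor.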

Arabidopsis thaliana = test: Herbicidal activity against Arabidopsis thaliana assessed as apperance of fiddle head phenotype; format: functional, organism-based
[1] = biological target: T1, 3-ketoacyl-CoA synthase 20 (Arabidopsis thaliana) (UniProt Q9FG87); test: Inhibition of Arbidopsis thaliana C-terminal His-tagged At5g43760 expressed in Saccharomyces cerevisiae INVSc1 at 100 uM after 18 to 20 hr by GC/MS analysis
T1 sequence (whole entry): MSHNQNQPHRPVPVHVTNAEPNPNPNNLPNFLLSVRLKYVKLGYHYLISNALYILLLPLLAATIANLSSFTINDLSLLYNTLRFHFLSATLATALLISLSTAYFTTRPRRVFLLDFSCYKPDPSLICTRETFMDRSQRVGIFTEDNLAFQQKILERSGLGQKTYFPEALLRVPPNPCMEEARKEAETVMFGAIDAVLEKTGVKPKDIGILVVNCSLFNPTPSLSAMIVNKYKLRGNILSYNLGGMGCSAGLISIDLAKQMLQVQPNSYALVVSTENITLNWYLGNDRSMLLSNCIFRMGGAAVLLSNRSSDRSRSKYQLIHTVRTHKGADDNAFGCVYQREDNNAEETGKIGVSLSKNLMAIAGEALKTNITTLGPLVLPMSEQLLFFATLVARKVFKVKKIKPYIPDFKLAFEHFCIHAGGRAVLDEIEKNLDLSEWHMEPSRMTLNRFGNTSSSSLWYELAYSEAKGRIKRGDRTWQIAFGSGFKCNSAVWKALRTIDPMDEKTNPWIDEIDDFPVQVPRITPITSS
How it was run: (§1)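 pYES2 galactose-inducible constructs in INVSc1, grown at 28°C in uracil-dropout minimal medium with 2% glucose. Log-phase cells were induced in 1% raffinose/2% galactose with herbicide at final 100 μM, in 50-ml culture for 18–20 h, then freeze-dried. FAMEs were made in 1 M methanolic HCl/5% dimethoxypropane at 80°C for 1 h under N2 and run on GC/MS. VLCFA profile was compared with herbicide-free elongase-expressing cells.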

[2] = biological target: T2, 3-ketoacyl-CoA synthase 2 (Arabidopsis thaliana) (UniProt Q5XEP9); test: Inhibition of Arbidopsis thaliana C-terminal His-tagged At1g04220 expressed in Saccharomyces cerevisiae INVSc1 at 100 uM after 18 to 20 hr by GC/MS analysis; how it was run: as §1
T2 sequence (whole entry): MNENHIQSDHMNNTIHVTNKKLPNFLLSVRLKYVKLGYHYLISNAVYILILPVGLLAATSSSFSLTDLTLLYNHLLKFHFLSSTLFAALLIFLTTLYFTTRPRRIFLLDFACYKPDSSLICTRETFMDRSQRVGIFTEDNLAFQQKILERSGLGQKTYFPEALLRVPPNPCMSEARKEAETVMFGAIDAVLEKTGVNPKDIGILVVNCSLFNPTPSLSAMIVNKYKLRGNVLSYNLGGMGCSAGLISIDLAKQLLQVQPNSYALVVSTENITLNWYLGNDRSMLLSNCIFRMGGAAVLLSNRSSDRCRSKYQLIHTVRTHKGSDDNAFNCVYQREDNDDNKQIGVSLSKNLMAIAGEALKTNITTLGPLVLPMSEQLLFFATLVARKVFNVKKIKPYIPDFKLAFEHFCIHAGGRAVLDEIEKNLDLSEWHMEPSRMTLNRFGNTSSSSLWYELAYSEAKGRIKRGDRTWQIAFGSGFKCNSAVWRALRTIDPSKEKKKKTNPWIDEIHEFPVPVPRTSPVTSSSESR

[3] = biological target: T3, 3-ketoacyl-CoA synthase 5 (Arabidopsis thaliana) (UniProt Q9C6L5); test: Inhibition of Arbidopsis thaliana C-terminal His-tagged CER60 expressed in Saccharomyces cerevisiae INVSc1 at 100 uM after 18 to 20 hr by GC/MS analysis; how it was run: as §1
T3 sequence (whole entry): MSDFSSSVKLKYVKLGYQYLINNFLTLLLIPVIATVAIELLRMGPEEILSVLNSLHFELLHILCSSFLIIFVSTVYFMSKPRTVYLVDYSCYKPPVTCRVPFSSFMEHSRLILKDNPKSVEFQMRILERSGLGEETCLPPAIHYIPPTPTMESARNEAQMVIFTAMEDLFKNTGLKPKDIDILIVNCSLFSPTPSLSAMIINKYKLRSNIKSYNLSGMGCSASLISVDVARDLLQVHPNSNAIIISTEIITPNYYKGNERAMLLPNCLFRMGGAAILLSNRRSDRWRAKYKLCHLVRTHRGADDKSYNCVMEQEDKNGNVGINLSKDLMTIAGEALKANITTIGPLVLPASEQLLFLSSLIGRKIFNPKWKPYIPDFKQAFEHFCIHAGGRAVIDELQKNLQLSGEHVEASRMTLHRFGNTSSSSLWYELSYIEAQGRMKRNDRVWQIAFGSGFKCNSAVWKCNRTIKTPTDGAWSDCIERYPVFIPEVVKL

[4] = biological target: T4, 3-ketoacyl-CoA synthase 17 (Arabidopsis thaliana) (UniProt O65677); test: Inhibition of Arbidopsis thaliana C-terminal His-tagged KCS2 expressed in Saccharomyces cerevisiae INVSc1 at 100 uM after 18 to 20 hr by GC/MS analysis; how it was run: as §1
T4 sequence (whole entry): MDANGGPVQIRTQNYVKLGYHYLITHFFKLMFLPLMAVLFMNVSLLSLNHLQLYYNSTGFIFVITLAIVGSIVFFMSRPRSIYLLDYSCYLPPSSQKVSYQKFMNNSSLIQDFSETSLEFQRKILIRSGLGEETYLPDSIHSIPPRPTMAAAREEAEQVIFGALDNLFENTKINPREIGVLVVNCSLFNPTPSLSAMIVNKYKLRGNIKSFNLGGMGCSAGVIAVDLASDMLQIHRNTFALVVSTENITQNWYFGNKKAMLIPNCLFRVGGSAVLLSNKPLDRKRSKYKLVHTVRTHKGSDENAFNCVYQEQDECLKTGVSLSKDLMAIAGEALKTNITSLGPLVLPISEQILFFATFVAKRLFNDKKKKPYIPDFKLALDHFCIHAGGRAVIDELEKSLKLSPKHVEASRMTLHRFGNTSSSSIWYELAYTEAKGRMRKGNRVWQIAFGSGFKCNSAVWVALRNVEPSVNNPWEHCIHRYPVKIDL

[5] = biological target: T5, 3-ketoacyl-CoA synthase 1 (Arabidopsis thaliana) (UniProt Q9MAM3); test: Inhibition of Arbidopsis thaliana C-terminal His-tagged KCS1 expressed in Saccharomyces cerevisiae INVSc1 at 100 uM after 18 to 20 hr by GC/MS analysis; how it was run: as §1
T5 sequence (whole entry): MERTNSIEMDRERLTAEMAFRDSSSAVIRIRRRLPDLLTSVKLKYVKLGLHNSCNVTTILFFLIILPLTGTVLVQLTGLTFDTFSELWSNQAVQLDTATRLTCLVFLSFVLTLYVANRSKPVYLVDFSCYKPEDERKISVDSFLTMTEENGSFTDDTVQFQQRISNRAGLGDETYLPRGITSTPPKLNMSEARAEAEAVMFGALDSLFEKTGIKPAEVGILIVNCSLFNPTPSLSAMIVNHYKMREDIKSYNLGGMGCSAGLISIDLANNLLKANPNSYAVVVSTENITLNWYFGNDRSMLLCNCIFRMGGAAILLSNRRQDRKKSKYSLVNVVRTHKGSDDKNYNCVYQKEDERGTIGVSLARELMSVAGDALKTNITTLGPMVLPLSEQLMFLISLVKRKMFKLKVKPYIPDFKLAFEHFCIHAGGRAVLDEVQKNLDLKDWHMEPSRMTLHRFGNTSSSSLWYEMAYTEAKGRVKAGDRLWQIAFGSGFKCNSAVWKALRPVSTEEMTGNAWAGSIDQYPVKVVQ

[6] = biological target: T6, 3-ketoacyl-CoA synthase 18 (Arabidopsis thaliana) (UniProt Q38860); test: Inhibition of Arbidopsis thaliana C-terminal His-tagged FAE1 expressed in Saccharomyces cerevisiae INVSc1 at 100 uM after 18 to 20 hr by GC/MS analysis; how it was run: as §1
T6 sequence (whole entry): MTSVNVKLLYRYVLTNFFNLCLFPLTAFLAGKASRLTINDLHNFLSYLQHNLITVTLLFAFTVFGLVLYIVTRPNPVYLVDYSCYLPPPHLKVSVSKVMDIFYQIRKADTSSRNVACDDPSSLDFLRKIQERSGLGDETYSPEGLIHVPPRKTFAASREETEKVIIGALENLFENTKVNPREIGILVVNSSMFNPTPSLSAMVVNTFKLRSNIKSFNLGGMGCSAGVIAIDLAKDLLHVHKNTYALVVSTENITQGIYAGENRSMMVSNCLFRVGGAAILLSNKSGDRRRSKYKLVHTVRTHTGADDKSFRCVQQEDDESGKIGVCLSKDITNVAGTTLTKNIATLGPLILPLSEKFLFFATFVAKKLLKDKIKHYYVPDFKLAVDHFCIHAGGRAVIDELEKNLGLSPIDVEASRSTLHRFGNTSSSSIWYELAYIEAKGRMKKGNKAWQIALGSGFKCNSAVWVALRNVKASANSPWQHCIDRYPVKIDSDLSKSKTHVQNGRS

Structure (SMILES)	Activity (Saccharomyces cerevisiae)	Activity (Arabidopsis thaliana)	inhibition [1]	inhibition [2]	inhibition [3]	inhibition [4]	inhibition [5]	inhibition [6]
CCc1cccc(CC)c1N(COC)C(=O)CCl [ALACHLOR]	Non-toxic	inactive	Active	inactive	Active	Active	Active	inactive
CCS(=O)(=O)Oc1ccc2c(c1)C(C)(C)CO2 [BENFURESATE]	Non-toxic	Active	inactive	inactive	inactive	inactive	inactive	inactive
CCN(CC)C(=O)n1cnc(S(=O)(=O)c2c(C)cc(C)cc2C)n1 [CAFENSTROLE]	Non-toxic	Active	Active	Active	Active	Active	Active	Active
CN(C)C(=O)C(c1ccccc1)c1ccccc1 [DIPHENAMIDE]	Non-toxic	inactive	inactive	inactive	inactive	inactive	inactive	inactive
CCOC1Oc2ccc(OS(C)(=O)=O)cc2C1(C)C (configuration not stated) [ETHOFUMESATE]	Non-toxic	Active	inactive	inactive	inactive	inactive	inactive	inactive
CCN(C(=O)n1nnn(-c2ccccc2Cl)c1=O)C1CCCCC1 [FENTRAZAMIDE]	Non-toxic	Active	Active	inactive	inactive	Active	Active	inactive
CC(C)N(C(=O)COc1nnc(C(F)(F)F)s1)c1ccc(F)cc1 [FLUFENACET]	Non-toxic	Active	Active	Active	Active	Active	Active	Active
CCN(CC)C(=O)C(C)Oc1cccc2ccccc12 (configuration not stated) [NAPROPAMIDE]	Non-toxic	inactive	inactive	inactive	inactive	inactive	inactive	inactive
CC(C)N(C(=O)SCC(Cl)=C(Cl)Cl)C(C)C [TRIALLATE]	Non-toxic	inactive	inactive	inactive	Active	inactive	inactive	inactive
